Data published in ChEMBL document CHEMBL2375313, “Synthesis, in vitro antitumor evaluation and DNA-binding study of novel tetrahydroquinolines and some derived tricyclic and tetracyclic ring systems” (Eur J Med Chem, 2013).

Key:
Type in all cases: functional
OVCAR-4 = test: Cytotoxicity against human OVCAR4 cells assessed as growth inhibition at 10 uM after 48 hrs by sulphorhodamine B assay; settings: OVCAR-4, 48 h, read-out: GI
Procedure, shortened: (§1)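 NCI-60 one-dose screen per the NCI Drug Evaluation Branch protocol. Cells given a single 10 µM concentration with 48 h continuous exposure. Growth estimated by sulphorhodamine B protein assay. Result expressed as percentage growth inhibition relative to untreated growth.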

PC-3 = test: Cytotoxicity against human PC3 cells assessed as growth inhibition at 10 uM after 48 hrs by sulphorhodamine B assay; settings: PC-3, 48 h, read-out: GI; procedure, shortened: as §1
SR = test: Cytotoxicity against human SR cells assessed as growth inhibition at 10 uM after 48 hrs by sulphorhodamine B assay; settings: read-out: GI; procedure, shortened: as §1
K562 = test: Cytotoxicity against human K562 cells assessed as growth inhibition at 10 uM after 48 hrs by sulphorhodamine B assay; settings: K562, 48 h, read-out: GI; procedure, shortened: as §1
HOP-92 = test: Cytotoxicity against human HOP92 cells assessed as growth inhibition at 10 uM after 48 hrs by sulphorhodamine B assay; settings: HOP-92, 48 h, read-out: GI; procedure, shortened: as §1
A549 = test: Cytotoxicity against human A549 cells assessed as growth inhibition at 10 uM after 48 hrs by sulphorhodamine B assay; settings: A549, 48 h, read-out: GI; procedure, shortened: as §1
UACC-62 = test: Cytotoxicity against human UACC62 cells assessed as growth inhibition at 10 uM after 48 hrs by sulphorhodamine B assay; settings: UACC-62, 48 h, read-out: GI; procedure, shortened: as §1
HCT-116 = test: Cytotoxicity against human HCT116 cells assessed as growth inhibition at 10 uM after 48 hrs by sulphorhodamine B assay; settings: HCT-116, 48 h, read-out: GI; procedure, shortened: as §1
RPMI-8226 = test: Cytotoxicity against human RPMI8226 cells assessed as growth inhibition at 10 uM after 48 hrs by sulphorhodamine B assay; settings: RPMI-8226, 48 h, read-out: GI; procedure, shortened: as §1
MDA-MB-435 = test: Cytotoxicity against human MDA-MB-435 cells assessed as growth inhibition at 10 uM after 48 hrs by sulphorhodamine B assay; settings: MDA-MB-435, 48 h, read-out: GI; procedure, shortened: as §1
NCI/ADR-RES = test: Cytotoxicity against human NCI/ADR-RES cells assessed as growth inhibition at 10 uM after 48 hrs by sulphorhodamine B assay; settings: read-out: GI; procedure, shortened: as §1
IGROV-1 = test: Cytotoxicity against human IGROV1 cells assessed as growth inhibition at 10 uM after 48 hrs by sulphorhodamine B assay; settings: IGROV-1, 48 h, read-out: GI; procedure, shortened: as §1
SK-MEL-2 = test: Cytotoxicity against human SK-MEL-2 cells assessed as growth inhibition at 10 uM after 48 hrs by sulphorhodamine B assay; settings: SK-MEL-2, 48 h, read-out: GI; procedure, shortened: as §1
SF-268 = test: Cytotoxicity against human SF268 cells assessed as growth inhibition at 10 uM after 48 hrs by sulphorhodamine B assay; settings: SF-268, 48 h, read-out: GI; procedure, shortened: as §1
MDA-MB-468 = test: Cytotoxicity against human MDA-MB-468 cells assessed as growth inhibition at 10 uM after 48 hrs by sulphorhodamine B assay; settings: MDA-MB-468, 48 h, read-out: GI; procedure, shortened: as §1
SK-MEL-5 = test: Cytotoxicity against human SK-MEL-5 cells assessed as growth inhibition at 10 uM after 48 hrs by sulphorhodamine B assay; settings: SK-MEL-5, 48 h, read-out: GI; procedure, shortened: as §1
HL-60(TB) = test: Cytotoxicity against human HL-60(TB) cells assessed as growth inhibition at 10 uM after 48 hrs by sulphorhodamine B assay; settings: HL-60, 48 h, read-out: GI
Procedure, shortened: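 NCI-60 one-dose primary screen run to the Drug Evaluation Branch protocol. Cells are exposed to a single 10 µM concentration for 48 h continuously, and growth is read by SRB protein assay. Data are reported as percent growth of treated cells, expressed as % growth inhibition.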

UO-31 = test: Cytotoxicity against human UO31 cells assessed as growth inhibition at 10 uM after 48 hrs by sulphorhodamine B assay; settings: UO-31, 48 h, read-out: GI; procedure, shortened: as §1
SF-295 = test: Cytotoxicity against human SF295 cells assessed as growth inhibition at 10 uM after 48 hrs by sulphorhodamine B assay; settings: SF-295, 48 h, read-out: GI; procedure, shortened: as §1
OVCAR-5 = test: Cytotoxicity against human OVCAR5 cells assessed as growth inhibition at 10 uM after 48 hrs by sulphorhodamine B assay; settings: OVCAR-5, 48 h, read-out: GI; procedure, shortened: as §1
Hs-578T = test: Cytotoxicity against human Hs578T cells assessed as growth inhibition at 10 uM after 48 hrs by sulphorhodamine B assay; settings: read-out: GI; procedure, shortened: as §1
SK-OV-3 = test: Cytotoxicity against human SKOV3 cells assessed as growth inhibition at 10 uM after 48 hrs by sulphorhodamine B assay; settings: SK-OV-3, 48 h, read-out: GI; procedure, shortened: as §1
HT-29 = test: Cytotoxicity against human HT-29 cells assessed as growth inhibition at 10 uM after 48 hrs by sulphorhodamine B assay; settings: HT-29, 48 h, read-out: GI; procedure, shortened: as §1
HCT-15 = test: Cytotoxicity against human HCT15 cells assessed as growth inhibition at 10 uM after 48 hrs by sulphorhodamine B assay; settings: HCT-15, 48 h, read-out: GI; procedure, shortened: as §1
NCI-H522 = test: Cytotoxicity against human NCI-H522 cells assessed as growth inhibition at 10 uM after 48 hrs by sulphorhodamine B assay; settings: NCI-H522, 48 h, read-out: GI; procedure, shortened: as §1
SNB-19 = test: Cytotoxicity against human SNB19 cells assessed as growth inhibition at 10 uM after 48 hrs by sulphorhodamine B assay; settings: SNB-19, 48 h, read-out: GI; procedure, shortened: as §1
LOX IMVI = test: Cytotoxicity against human LOXIMVI cells assessed as growth inhibition at 10 uM after 48 hrs by sulphorhodamine B assay; settings: read-out: GI; procedure, shortened: as §1
M14 = test: Cytotoxicity against human M14 cells assessed as growth inhibition at 10 uM after 48 hrs by sulphorhodamine B assay; settings: M14, 48 h, read-out: GI; procedure, shortened: as §1
SNB-75 = test: Cytotoxicity against human SNB75 cells assessed as growth inhibition at 10 uM after 48 hrs by sulphorhodamine B assay; settings: SNB-75, 48 h, read-out: GI; procedure, shortened: as §1
DU-145 = test: Cytotoxicity against human DU145 cells assessed as growth inhibition at 10 uM after 48 hrs by sulphorhodamine B assay; settings: DU-145, 48 h, read-out: GI; procedure, shortened: as §1
CCRF-CEM = test: Cytotoxicity against human CCRF-CEM cells assessed as growth inhibition at 10 uM after 48 hrs by sulphorhodamine B assay; settings: read-out: GI; procedure, shortened: as §1
A498 = test: Cytotoxicity against human A498 cells assessed as growth inhibition at 10 uM after 48 hrs by sulphorhodamine B assay; settings: A498, 48 h, read-out: GI; procedure, shortened: as §1
NCI-H23 = test: Cytotoxicity against human NCI-H23 cells assessed as growth inhibition at 10 uM after 48 hrs by sulphorhodamine B assay; settings: NCI-H23, 48 h, read-out: GI; procedure, shortened: as §1
CAKI-1 = test: Cytotoxicity against human Caki1 cells assessed as growth inhibition at 10 uM after 48 hrs by sulphorhodamine B assay; settings: CAKI-1, 48 h, read-out: GI; procedure, shortened: as §1
[1] = Cytotoxicity against human EKVX cells assessed as growth inhibition at 10 uM after 48 hrs by sulphorhodamine B assay; settings: read-out: GI; procedure, shortened: as §1
RXF 393 = test: Cytotoxicity against human RXF393 cells assessed as growth inhibition at 10 uM after 48 hrs by sulphorhodamine B assay; settings: RXF 393, 48 h, read-out: GI; procedure, shortened: as §1
ACHN = test: Cytotoxicity against human ACHN cells assessed as growth inhibition at 10 uM after 48 hrs by sulphorhodamine B assay; settings: read-out: GI; procedure, shortened: as §1
MCF7 = test: Cytotoxicity against human MCF7 cells assessed as growth inhibition at 10 uM after 48 hrs by sulphorhodamine B assay; settings: MCF7, 48 h, read-out: GI; procedure, shortened: as §1
T47D = test: Cytotoxicity against human T47D cells assessed as growth inhibition at 10 uM after 48 hrs by sulphorhodamine B assay; settings: read-out: GI; procedure, shortened: as §1
U-251 = test: Cytotoxicity against human U251 cells assessed as growth inhibition at 10 uM after 48 hrs by sulphorhodamine B assay; settings: U-251, 48 h, read-out: GI; procedure, shortened: as §1
MOLT-4 = test: Cytotoxicity against human MOLT4 cells assessed as growth inhibition at 10 uM after 48 hrs by sulphorhodamine B assay; settings: MOLT-4, 48 h, read-out: GI; procedure, shortened: as §1

Measured: inhibition of growth at 10 µM

COc1ccc(-c2c3c(nc4nc[nH]c(=O)c24)C(C)CCC3)cc1 (configuration not stated)
< 10%: OVCAR-4 | PC-3 | SR | K562 | HOP-92 | A549 | UACC-62 | HCT-116 | RPMI-8226 | MDA-MB-435 | IGROV-1 | SK-MEL-2 | SF-268 | SK-MEL-5 | HL-60(TB) | UO-31 | SF-295 | OVCAR-5 | Hs-578T | SK-OV-3 | HT-29 | SNB-19 | LOX IMVI | M14 | DU-145 | CCRF-CEM | A498 | CAKI-1 | [1] | RXF 393 | ACHN | MCF7 | T47D | MOLT-4
34.3%: SNB-75
20.8%: NCI-H522
20%: NCI/ADR-RES
13.7%: HCT-15
13.8%: NCI-H23
21.5%: MDA-MB-468
19%: U-251

CC1CCCc2c1nc(N)c(C#N)c2-c1ccc(Cl)cc1 (configuration not stated)
11.8%: K562
21.7%: A498
15%: SK-MEL-2
11.3%: SF-268
25%: Hs-578T
20.5%: SNB-19
10.1%: OVCAR-4
18.2%: RPMI-8226
36.5%: MDA-MB-468
24.2%: UACC-62
17.2%: T47D
13.3%: CCRF-CEM
10%: HOP-92
39.5%: [1]
< 10%: PC-3 | SR | A549 | HCT-116 | MDA-MB-435 | NCI/ADR-RES | IGROV-1 | SK-MEL-5 | HL-60(TB) | UO-31 | SF-295 | OVCAR-5 | SK-OV-3 | HT-29 | HCT-15 | NCI-H522 | LOX IMVI | M14 | DU-145 | NCI-H23 | CAKI-1 | RXF 393 | ACHN | U-251 | MOLT-4
31.5%: MCF7
26.8%: SNB-75
